Assay outcomes as filed in PubChem BioAssay.
Compounds with a hit are over-represented: about 4.6% of the library has one in this group of screens.
Wee1 stabilizer: Wee1 degradation inhibitors, primary screen, cell-based, HeLa, Wee1K328M-luciferase, luminescence; Wee1-like protein kinase (Homo sapiens), P30291; HeLa Luc-Wee1K328M stability; 100% = proteasome inhibitor MG132 effect; reporter increase, % at 5 µM; 220,000 compounds, 1.2% hits; AID 1321, 2008;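 active = activation above the mean of all tested compounds plus 3 SD, set per screening run, cut at about 8.8% in these data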;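 also: cells exposed to compound for 20 h before luminescence read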
NF-kB neuron act: activators of NF-kB expression in neurons, primary screen, cell-based, HTS; human neuronal cells, NF-kB reporter expression; hits give high values; fold change at 12.5 µM; 190,000 compounds, 1.6% hits; AID 1239, 2008; in the data active = fold change above about 3.3
Mdm2 ligase inh: MDM2-luciferase reporter signal enhancers, primary screen, MDM2 E3 ligase inhibitor project, cell-based, luminescence, 1536-well; E3 ubiquitin-protein ligase Mdm2 (Homo sapiens), Q00987; cell-based MDM2 ubiquitination luciferase reporter, 2 h; 0 = plate control, 100 = twice control, blank-subtracted; signal enhancement, % at 5 µM; 210,000 compounds, 0.11% hits;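 active = signal enhancement of 30% or more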;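 also: luminescence tracks abundance of the self-degrading MDM2-luciferase fusion protein; higher signal means inhibition of MDM2 E3 ligase activity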
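Test system: mammalian cells stably expressing self-ubiquitinating, self-degrading MDM2 E3–luciferase fusion; Amount: 2000 cells in each well; Medium: DMEM; Schedule: 4 h settle plus 2 h compound, 37 °C; Technique: SteadyLite luciferase luminescence after 15 min room-temperature reagent incubation; Benchmarks: plate control and blank wells.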
p97 inhibitor: inhibitors of human p97 ATPase, primary screen, biochemical; inhibition, % at 8 µM; AID 1481, 2009; 220,000 compounds, 0.42% hits; recombinant p97 ATPase, Kinase-Glo ATP luminescence, 3 h; in the data active = inhibition above about 15%
Target sequence (P55072 whole entry, looked up): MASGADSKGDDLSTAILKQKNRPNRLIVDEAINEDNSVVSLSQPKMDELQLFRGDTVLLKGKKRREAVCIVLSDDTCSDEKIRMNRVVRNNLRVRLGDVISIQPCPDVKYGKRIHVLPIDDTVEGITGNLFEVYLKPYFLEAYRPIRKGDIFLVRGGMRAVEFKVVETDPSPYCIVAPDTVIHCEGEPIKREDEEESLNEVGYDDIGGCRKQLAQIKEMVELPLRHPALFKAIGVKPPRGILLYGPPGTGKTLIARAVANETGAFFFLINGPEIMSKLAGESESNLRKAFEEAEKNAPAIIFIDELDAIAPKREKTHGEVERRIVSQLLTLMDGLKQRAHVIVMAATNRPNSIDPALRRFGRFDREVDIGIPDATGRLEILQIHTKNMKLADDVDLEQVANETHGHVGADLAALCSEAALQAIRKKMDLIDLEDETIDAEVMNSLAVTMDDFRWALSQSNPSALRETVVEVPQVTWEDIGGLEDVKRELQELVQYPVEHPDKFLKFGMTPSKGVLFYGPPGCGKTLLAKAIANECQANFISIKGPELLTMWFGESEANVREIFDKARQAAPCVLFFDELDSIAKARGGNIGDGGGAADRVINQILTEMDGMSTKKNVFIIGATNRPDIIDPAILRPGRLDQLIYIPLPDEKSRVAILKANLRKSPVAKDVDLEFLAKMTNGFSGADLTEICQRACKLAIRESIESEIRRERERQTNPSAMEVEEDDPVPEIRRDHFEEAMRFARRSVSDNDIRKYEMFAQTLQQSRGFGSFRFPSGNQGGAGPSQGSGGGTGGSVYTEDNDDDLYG
STAT1 activator: STAT1 signaling activators, primary screen, cell-based, HTS, luciferase reporter. NIH 3T3 STAT1-luciferase reporter, IFN-gamma, luminescence; 100% = IFN-gamma alone, no compound. activation (% of control), % at 5.5 µM. 200,000 compounds, 2.6% hits. AID 932, 2007;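 active = activation above the screen-wide mean activation plus 3 SD, cut at about 130% in these data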
APP 5'UTR act: activators of APP 5'UTR luciferase reporter, primary screen, SH-SY5Y cells | SH-SY5Y APP 5'UTR luciferase reporter, luminescence; zero percent = DMSO vehicle wells | activation, % at 2 µM | 190,000 compounds, 1% hits;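 active = activation above a set limit, based on mean plus 3 SD of controls, cut at about 140% in these data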
Wee1 degr conf: Wee1 degradation inhibitors, confirmation, cell-based, HeLa, Wee1K328M-luciferase, luminescence, triplicate | shares compounds with Wee1 stabilizer | HeLa Luc-Wee1K328M degradation; vehicle 0%, proteasome-blocked wells 100% | activation, % at 5 µM | 1,100 compounds, 4% hits; in the data active = activation above about 8.9%
p97 confirm: p97 ATPase inhibitors, retest, confirmation, biochemical; 760 compounds, 44% hits; inhibition, % at 8 µM; recombinant p97 ATPase, Kinase-Glo ATP luminescence; shares compounds with p97 inhibitor;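 active = percent inhibition of p97 ATPase above a set limit, the primary screen's mean plus 3 SD, cut at about 15% in these data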
Each line names hits and unclear results; the compound was inactive in the other large screens (follow-up assays come after a bar, where shown).

CC(=O)N1CCc2cc(N=NC3=C(O)CC(C)(C)CC3=O)ccc21	Wee1 stabilizer 17, STAT1 activator 132 | Wee1 degr conf inactive
Cn1ncc(N=Cc2c(O)ccc3ccccc23)c1C(=O)Nc1cccc(Cl)c1	none
CCCN1CCC(NC(=S)Nc2ccc(S(N)(=O)=O)cc2)CC1	none
Cc1cc(C)nc(NC(=O)c2ccc(Cl)cc2)n1	Wee1 stabilizer 17 | Wee1 degr conf inactive
Cc1ccc(NC(=O)C2CC(=O)N(CCc3ccccc3)C2)c(C)c1 (centres undefined)	none
COc1ccc(C2CC(=O)C=C(NCc3ccc4c(c3)OCO4)C2)cc1 (centres undefined)	none (no result: NF-kB neuron act, STAT1 activator, APP 5'UTR act)
CC1(C)N=C(N)N=C(N)N1c1cccc(CN)c1	none (no result: NF-kB neuron act, Mdm2 ligase inh, STAT1 activator, APP 5'UTR act)
CCc1ccc2nc(Nc3nc(COC)cc(=O)[nH]3)nc(C)c2c1	none
CC(c1ccccc1)n1cc(C(=O)NCC2COc3ccccc3O2)nn1 (centres undefined)	Wee1 stabilizer 15 | Wee1 degr conf inactive
N#Cc1nc(Cc2cccc3ccccc23)oc1N1CCCCC1	none
N#Cc1nc(-c2ccc(F)cc2)oc1NCc1ccco1	none (no result: NF-kB neuron act, STAT1 activator, APP 5'UTR act)
O=C(CCc1ccccc1)NCCC1=CCCCC1	none
CCOC(=O)CNC(=O)c1ccc2[nH]c3ccccc3c2c1	p97 inhibitor 15 | p97 confirm inactive
O=C(c1ccc2nc(-c3ccco3)c(-c3ccco3)nc2c1)N1CCN(c2ccccc2)CC1	none
c1ccc2sc(SCSc3nc4ccccc4s3)nc2c1	none (no result: NF-kB neuron act, STAT1 activator, APP 5'UTR act)
O=C1NCC(COc2ccc(Cl)cc2)O1 (centres undefined)	none
COc1ccc(NC(=O)Nc2ccccc2SC)cc1	Wee1 stabilizer 11 | Wee1 degr conf inactive
COc1ccc(/C=C/C(=O)NC(=S)N2CCN(c3ccccc3OC)CC2)cc1	Wee1 stabilizer 11.5 (no result: NF-kB neuron act, STAT1 activator, APP 5'UTR act) | Wee1 degr conf inactive
Cc1ccc(O)c(NC(=O)C2CCCCC2)c1	none (no result: NF-kB neuron act, STAT1 activator, APP 5'UTR act)
O=C(CSc1ncnc2scc(-c3ccccc3)c12)Nc1ccc(C(=O)O)cc1	p97 inhibitor 20 (no result: NF-kB neuron act, STAT1 activator, APP 5'UTR act) | p97 confirm 17
CCN1CCc2nc(NC(=O)C(c3ccccc3)c3ccccc3)sc2C1	Wee1 stabilizer 11 | Wee1 degr conf inactive
O=c1c2c(nc3cc(-c4ccccc4Cl)[nH]n13)CCS2	none
O=C(C#Cc1cccc([N+](=O)[O-])c1)c1ccccc1	p97 inhibitor 20.8 | p97 confirm 25.2
O=C(/C=C/c1ccc2c(c1)OCO2)NCCSCc1c(Cl)cccc1Cl	none
CCOc1ccc(CNC(=S)N/N=C/c2cccnc2)cc1	none
COc1ccc(N2CCN(C(c3ccc4ncccc4c3)c3nnnn3C(C)(C)C)CC2)cc1 (centres undefined)	Wee1 stabilizer 11 | Wee1 degr conf inactive
O=C(Nc1ccc(-c2cnco2)cc1)c1ccccc1	none (no result: NF-kB neuron act, STAT1 activator, APP 5'UTR act)
COC(=O)c1c(NC(NC(C)=O)C(Cl)(Cl)Cl)sc2c1CCCC2 (centres undefined)	Wee1 stabilizer 14 | Wee1 degr conf inactive
Cc1cc(/C=C2\SC(=S)NC2=O)c(C)n1-c1ccc(O)cc1	p97 inhibitor 56 (no result: NF-kB neuron act, STAT1 activator, APP 5'UTR act) | p97 confirm inactive
O=C(CCl)Nc1ccccc1C(=O)NCc1ccccc1	p97 inhibitor 18 | p97 confirm 16
Cc1cc(C)n2nc(-c3ccc(F)cc3)nc2n1	Wee1 stabilizer 16 | Wee1 degr conf inactive
O=c1[nH]c2ccccc2nc1/C=C/c1ccc(O)cc1	Wee1 stabilizer 11, STAT1 activator 138 | Wee1 degr conf inactive
CCOC(=O)C1CC(c2ccccc2)=NNC1=O (centres undefined)	none
O=C(Nc1ccccc1)/C(=C\c1cccs1)NC(=O)c1ccccc1	none
O=C(Cn1nc(-c2ccccc2Cl)ccc1=O)Nc1ccccc1-c1ccccc1	Wee1 stabilizer 25 | Wee1 degr conf inactive
Cc1cc(C)c2ccc(Cl)cc2n1	none (no result: NF-kB neuron act, STAT1 activator, APP 5'UTR act)
CCC(C)[C@@H](N)C(=O)N/N=C/c1ccc2ncccc2c1 (some centres undefined)	none
Cc1cc(C)cc(OCC(=O)OC/C(O)=C(\C#N)c2nc3ccccc3[nH]2)c1	none
O=C(NNC(=S)Nc1cccc(C(F)(F)F)c1)c1ccccc1Cl	Wee1 stabilizer 12 | Wee1 degr conf inactive
O=c1[nH][nH]c2ccccc2c1=O	Wee1 stabilizer 14 (no result: NF-kB neuron act, STAT1 activator, APP 5'UTR act) | Wee1 degr conf inactive
CN1C(=O)C2(c3ccccc31)C1CCCC=C1C(C#N)=C(N)C2(C#N)C#N (centres undefined)	p97 inhibitor 17 | p97 confirm inactive
CN(C)/C=C(\C#N)C(=O)N/N=C(\CC(=O)C(F)(F)F)c1ccco1	none
O=C1/C(=C/c2ccco2)SC(=S)N1c1cccnc1	p97 inhibitor 18 (no result: NF-kB neuron act, STAT1 activator, APP 5'UTR act) | p97 confirm inactive
Nc1ccccc1C(=O)N/N=C1/C2CN3CCN(C2)CC1(Cc1ccccc1)C3	Wee1 stabilizer 13 | Wee1 degr conf inactive
Cc1cc(=O)oc2cc(OCC(=O)OCC(=O)NC3CC3)ccc12	none
CC(C)(C)N1C(=O)Cc2c1nc(N)c1c(N)nc(N3CCCCC3CO)c(C#N)c21 (centres undefined)	p97 inhibitor 28 | p97 confirm 36
Cc1noc(NS(=O)(=O)c2ccc(N/C=C\C(=O)c3ccc(F)cc3)cc2)c1C	none
Cc1ccc(CCN2CC(C(=O)NCCCN3CCCCCC3)CC2=O)cc1 (centres undefined)	p97 inhibitor 21 | p97 confirm inactive
COC(=O)c1sc(-c2cccs2)cc1NC(=O)/C=C/C(=O)O	p97 inhibitor 24.8 (no result: NF-kB neuron act, STAT1 activator, APP 5'UTR act) | p97 confirm 22.5
CCN(CC)CC(=O)NCc1cc(-c2ccc(OC)cc2)no1	none
COc1ccc(-c2ccc(SCc3ccccn3)nn2)cc1OC	none
O=C(N/N=C/c1cccs1)/C(=C/c1ccccc1)NC(=O)c1ccccc1	Wee1 stabilizer 11.9 (no result: Mdm2 ligase inh) | Wee1 degr conf inactive
